These results are taken from ChEMBL document CHEMBL2034832, “12-N-Methylated 5,6-dihydrobenzo[c]acridine derivatives: a new class of highly selective ligands for c-myc G-quadruplex DNA” (Eur J Med Chem, 2012).

Activity calls are given as the source filed them. No cut-off for these calls is given here.

Assay [1] has as its system Nucleic Acid. Put plainly: Binding affinity to c-myc quadruplex DNA Pu27 assessed as conformational change up to 10 uM by circular dichroism in the presence of 100 mM K+. In kind it is nucleic-acid assay. The method in brief:
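CD titration of 1 μM Pu27, annealed (95 °C 5 min, slow cool, 4 °C overnight) in 10 mM Tris-HCl pH 7.2, 100 mM KCl. Ligand added stepwise (0.5–10 eq.) at 25 °C, ≥10 min equilibration per addition. Spectra 230–430 nm, 1 cm cell, average of two scans, buffer baseline subtracted.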
In general terms: CD spectra are sensitive to the conformation of chiral molecules.

Assay [2] relates to Nucleic Acid. As to the kind of experiment: Binding affinity to c-myc quadruplex DNA FPu18T assessed as change in melting temperature at 2 uM by FRET-melting assay. In kind it is nucleic-acid assay. The procedure, abridged: (§1)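 FRET melting of 0.2 μM dual-labelled oligo (FPu18T, FAM/TAMRA c-myc G-quadruplex; or F10T, HEG-linked hairpin duplex) in 10 mM Tris-HCl pH 7.2, 0.2 mM KCl, with or without 2 μM ligand. Excitation 470 nm, emission 530 nm, read every 1 °C from 37–99 °C after 30 s hold. ΔTm = Tm(DNA+ligand) − Tm(DNA); mean ± SD of at least three runs.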

The subject of assay [3] is Nucleic Acid. Put plainly: Binding affinity to c-myc quadruplex DNA Pu27 assessed as conformational change up to 10 uM by circular dichroism in the absence of 100 mM K+. In kind it is nucleic-acid assay. The method in brief: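 K+-free CD: 1 μM Pu27 in 10 mM Tris-HCl pH 7.2 with ligand at 0, 3, 5 or 10 μM, co-annealed (95 °C 5 min, slow cool, 4 °C overnight). Spectra recorded at 25 °C over 230–430 nm, 1 cm cell, two scans averaged, buffer baseline subtracted.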

In assay [4] the target is Nucleic Acid. As to the kind of experiment: Binding affinity to immobilised c-myc quadruplex DNA G4 by SPR assay. In kind it is nucleic-acid assay. The method in brief: (§2)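 SPR: biotinylated DNA captured (~1000 RU) on GLH chip, blank reference cell. Running buffer 50 mM Tris-HCl pH 7.2, 100 mM KCl. Ligand at 0.3125–10 μM injected at 100 μL/min, 400 s association and 400 s dissociation, 25 °C; NaOH regeneration. KD by equilibrium analysis; mean ± SD of at least two runs.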
Background: SPR reads the build-up and loss of mass on a sensor chip optically.

The subject of assay [5] is Nucleic Acid. As to the kind of experiment: Binding affinity to c-myc quadruplex DNA FPu18T assessed as change in melting temperature at 2 uM by FRET-melting assay in the presence of excess of ds26 duplex DNA. In kind it is nucleic-acid assay. The method in brief: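 Competition FRET melting: 0.2 μM FPu18T with 2 μM ligand in 10 mM Tris-HCl pH 7.2, 0.2 mM KCl, plus varying amounts of unlabelled self-complementary ds26 duplex as competitor. Fluorescence at 470/530 nm recorded per 1 °C step over 37–99 °C.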

In assay [6] the test system is Nucleic Acid. Put plainly: Binding affinity to duplex DNA F10T assessed as change in melting temperature at 2 uM by FRET-melting assay. In kind it is nucleic-acid assay. The procedure, abridged:
as §1

In assay [7] the test system is Nucleic Acid. Put plainly: Binding affinity to immobilised duplex DNA up to 10 uM by SPR assay. In kind it is nucleic-acid assay. The procedure, abridged:
as §2

For assay [8], the target named is Nucleic Acid. Put plainly: Binding affinity to c-myc quadruplex DNA Pu27 assessed as inhibition of c-myc amplification by PCR-stop assay. In kind it is nucleic-acid assay. The procedure, abridged:
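Pu27 template with partly complementary primer, 10 μM each, […], 2.5 U Taq and ligand at 1, 5, 10 or 25 μM (one series 50 μM). Cycling: 94 °C 2 min, then 30 × (94 °C, 58 °C, 72 °C, 30 s each). Products run on 16% native PAGE, GelRed stain; IC50 for 50% loss of amplification.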

Assay [9] deals with Ramos. As to the kind of experiment: Growth inhibition of human Ramos cell line expressing c-myc NHE III1 after 4 days by cell counting. In kind it is functional, cell-based. The procedure, abridged: (§3)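 Cells seeded at 1.0×10^5 per well and exposed to ligand (2.5, 5 or 10 μM) or 0.1% DMSO for 4 days. Cell counts and viability taken daily; three repeats per point.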
The test system of assay [10] is CA46. Put plainly: Down-regulation of c-myc gene expression in human CA46 cells at 0.5 to 5 uM after 4 days by RT-PCR analysis. In kind it is functional, cell-based. The procedure, abridged: (§4)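 Cells given ligand at 0.5, 1, 2.5 or 5 μM for 4 days. Total RNA (TRIpure) 2 μg reverse-transcribed with oligo dT18/M-MLV (42 °C 1 h). c-myc and β-actin amplified by PCR, run on 1% agarose; c-myc normalized to β-actin.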

The subject of assay [11] is CA46. As to the kind of experiment: Growth inhibition of c-myc NHE III1-deficient human CA46 cell line at 2.5 to 10 uM after 4 days by cell counting. In kind it is functional, cell-based. The procedure, abridged: as §3
Assay [12] concerns Ramos. As to the kind of experiment: Down-regulation of c-myc gene expression in human Ramos cells after 4 days by RT-PCR analysis. In kind it is functional, cell-based. The method in brief:
as §4

Turning to `COc1cc2c(cc1OC)-c1c(cc3c(OCCCN4CCCC4)c(OC)ccc3[n+]1C)CC2`, the result in the assay on Nucleic Acid [1], in the assay on Nucleic Acid [3] and with Nucleic Acid [5] was Active. The ΔTm with Nucleic Acid [2] came to 25.4 °C; with Nucleic Acid [6], 1.4 °C. The molecule also displayed a Kd at Nucleic Acid [4] of 600 nM. The result in the assay with Nucleic Acid [7] was inactive. The IC50 on Nucleic Acid [8] amounted to 4700 nM.
Consider `COc1cc2c(cc1OC)-c1c(cc3c(OCCCN4CCCCC4)c(OC)ccc3[n+]1C)CC2`, for which the “growth inhibition (GI)” value with Ramos [9] was “Dose-dependent effect”. The outcome in the assay on Nucleic Acid [1], with Nucleic Acid [3] and with Nucleic Acid [5] was Active. For the same molecule, the result with CA46 [10] and in the assay with Nucleic Acid [7] was inactive. In addition, the ΔTm with Nucleic Acid [2] was 23.2 °C; in the assay with Nucleic Acid [6], 0.8 °C. The dissociation constant (Kd) at Nucleic Acid [4] worked out at 600 nM. Also, the “growth inhibition (GI)” value in the assay on CA46 [11] was “inactive”. Further, the Activity result in the assay with Ramos [12] was “Dose-dependent effect”. Besides, the half-maximal inhibitory concentration (IC50) on Nucleic Acid [8] stood at 5000 nM.
With `COc1ccc2c(cc3c([n+]2C)-c2cc4c(cc2CC3)OCO4)c1OCCCNC1CCCCC1`, the result in the assay with Nucleic Acid [1], in the assay with Nucleic Acid [3] and in the assay on Nucleic Acid [5] was Active. The ΔTm in the assay with Nucleic Acid [2] worked out at 11.6 °C; with Nucleic Acid [6] it was 0.9 °C. Also, on Nucleic Acid [4], the Kd is 1200 nM. For the same molecule, in the assay on Nucleic Acid [7], the outcome was inactive. Also, the half-inhibitory concentration (IC50) on Nucleic Acid [8] is 14000 nM.
For the molecule `COc1ccc2c(cc3c([n+]2C)-c2cc4c(cc2CC3)OCO4)c1OCCCN1CCCCC1`, the outcome with Nucleic Acid [1], in the assay with Nucleic Acid [3] and in the assay on Nucleic Acid [5] was Active. Besides, the thermal shift (ΔTm) came out at 21.4 °C with Nucleic Acid [2] and 0.5 °C in the assay with Nucleic Acid [6]. Moreover, the Kd on Nucleic Acid [4] was found to be 600 nM. Moreover, the result in the assay with Nucleic Acid [7] was inactive. Also, the IC50 on Nucleic Acid [8] amounted to 5400 nM.
Take `CCN(CC)CCOc1c(OC)ccc2nc3c(cc12)CCc1cc2c(cc1-3)OCO2`: the outcome with Nucleic Acid [1], in the assay with Nucleic Acid [3] and with Nucleic Acid [5] was Active. Also, the thermal shift (ΔTm) is 6.3 °C in the assay with Nucleic Acid [2] and 1.6 °C with Nucleic Acid [6]. The Kd at Nucleic Acid [4] is 2600 nM. Also, the result in the assay with Nucleic Acid [7] was inactive. At Nucleic Acid [8], the IC50 was greater than 50000 nM.
For `CCN(CC)CCCOc1c(OC)ccc2nc3c(cc12)CCc1cc(OC)c(OC)cc1-3`, the outcome in the assay on Nucleic Acid [1], with Nucleic Acid [3] and with Nucleic Acid [5] was Active. Further, the values for the thermal shift (ΔTm) with Nucleic Acid [2] and in the assay with Nucleic Acid [6] were 11.2 °C and 0.4 °C, respectively. The molecule further registered a dissociation constant (Kd) on Nucleic Acid [4] of 4400 nM. The result with Nucleic Acid [7] was inactive. Further, the 50% inhibitory concentration (IC50) on Nucleic Acid [8] is greater than 50000 nM.
Consider `COc1ccc2c(cc3c([n+]2C)-c2cc4c(cc2CC3)OCO4)c1OCCCN1CCCC1`, for which the result with Nucleic Acid [1], in the assay with Nucleic Acid [3] and in the assay on Nucleic Acid [5] was Active. The ΔTm with Nucleic Acid [2] came out at 22.2 °C; in the assay on Nucleic Acid [6], 1.1 °C. For the same molecule, binding on Nucleic Acid [4] was characterised by a dissociation constant (Kd) of 400 nM. Moreover, the outcome in the assay on Nucleic Acid [7] was inactive. The IC50 at Nucleic Acid [8] came to 5300 nM.
For `CCN(CC)CCCOc1c(OC)ccc2nc3c(cc12)CCc1cc2c(cc1-3)OCO2`, the outcome with Nucleic Acid [1], in the assay on Nucleic Acid [3] and in the assay on Nucleic Acid [5] was Active. Moreover, the ΔTm worked out at 6.2 °C with Nucleic Acid [2] and 1 °C in the assay with Nucleic Acid [6]. The molecule also came in with an equilibrium dissociation constant (Kd) at Nucleic Acid [4] of 3000 nM. Moreover, the result with Nucleic Acid [7] was inactive. Further, at Nucleic Acid [8], the IC50 was greater than 50000 nM.
Regarding `COc1cc2c(cc1OC)-c1nc3ccc(OC)c(OCCCN4CCCCC4)c3cc1CC2`, the outcome in the assay on Nucleic Acid [1], with Nucleic Acid [3] and in the assay on Nucleic Acid [5] was Active. The values for the ΔTm with Nucleic Acid [2] and with Nucleic Acid [6] were 11 °C and 1 °C, respectively. The same molecule displayed a Kd on Nucleic Acid [4] of 2800 nM. Further, in the assay with Nucleic Acid [7], the outcome was inactive. In addition, the IC50 on Nucleic Acid [8] is greater than 50000 nM.
`COc1ccc2c(cc3c([n+]2C)-c2cc4c(cc2CC3)OCO4)c1OCCCN1CCN(C)CC1`: the result with Nucleic Acid [1], with Nucleic Acid [3] and in the assay on Nucleic Acid [5] was Active. Besides, the ΔTm with Nucleic Acid [2] amounted to 19 °C; with Nucleic Acid [6] it was 0.5 °C. The same molecule showed a dissociation constant (Kd) at Nucleic Acid [4] of 800 nM. Besides, in the assay with Nucleic Acid [7], the outcome was inactive. The IC50 at Nucleic Acid [8] was 9500 nM.
As to `COc1ccc2nc3c(cc2c1OCCN1CCCC1)CCc1cc2c(cc1-3)OCO2`, the result with Nucleic Acid [1], in the assay on Nucleic Acid [3] and in the assay on Nucleic Acid [5] was Active. In addition, the ΔTm in the assay with Nucleic Acid [2] was determined as 5.3 °C; in the assay with Nucleic Acid [6] it was 1 °C. The molecule also had a dissociation constant Kd at Nucleic Acid [4] of 1400 nM. Also, in the assay with Nucleic Acid [7], the outcome was inactive. Also, on Nucleic Acid [8], the IC50 is greater than 50000 nM.
For the molecule `CCN(CC)CCCOc1c(OC)ccc2c1cc1c([n+]2C)-c2cc3c(cc2CC1)OCO3`, the result in the assay on Nucleic Acid [1], in the assay on Nucleic Acid [3] and in the assay on Nucleic Acid [5] was Active. Besides, the shift in melting temperature (ΔTm) in the assay with Nucleic Acid [2] is 21.8 °C; with Nucleic Acid [6], 1.2 °C. This molecule also yielded a Kd on Nucleic Acid [4] of 600 nM. In addition, the result with Nucleic Acid [7] was inactive. Also, on Nucleic Acid [8], the IC50 stood at 7500 nM.

As a reminder, the ΔTm is the shift of the melting midpoint relative to a reference. Broadly, the Kd is the concentration at which binding is half-saturated. Low values mean higher affinity, high ones lower affinity. For orientation: IC50 means the midpoint of a concentration-inhibition curve.
